# Assay results from ChEMBL document CHEMBL1126090, “Electrophilic opioid ligands. Oxygen tethered alpha-methylene-gamma-lactone, acrylate, isothiocyanate, and epoxide derivatives of 6 beta-naltrexol” (J Med Chem, 1992).
# pIC50: −log10 of the molar value.
# Experiments:
# [1] = biological target: T1, Opioid receptors; mu/kappa/delta (Homo sapiens) (UniProt P41145+P41143+P35372); assay: Compound was evaluated for the percent recovery of 0.5 nM of [3H]- bremazocine binding to total opioid receptor in unwashed guinea pig brain membranes at 50 (nM) concentration of the compound; format: cell membranes; conditions: Cavia porcellus, Membrane, target entry is the homologue from another species
# T1 sequence (P35372 whole entry, looked up): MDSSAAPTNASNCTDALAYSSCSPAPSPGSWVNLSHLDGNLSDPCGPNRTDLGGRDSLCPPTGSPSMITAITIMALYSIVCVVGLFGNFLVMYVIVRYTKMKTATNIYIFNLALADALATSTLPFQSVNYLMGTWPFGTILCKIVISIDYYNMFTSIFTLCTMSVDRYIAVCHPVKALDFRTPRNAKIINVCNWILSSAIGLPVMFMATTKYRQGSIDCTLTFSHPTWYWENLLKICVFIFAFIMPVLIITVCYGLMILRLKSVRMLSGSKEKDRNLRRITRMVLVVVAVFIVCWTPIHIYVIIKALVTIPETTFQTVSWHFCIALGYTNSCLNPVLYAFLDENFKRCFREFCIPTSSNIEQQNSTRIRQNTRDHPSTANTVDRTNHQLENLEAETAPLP
# T1 sequence (P41143 whole entry, looked up): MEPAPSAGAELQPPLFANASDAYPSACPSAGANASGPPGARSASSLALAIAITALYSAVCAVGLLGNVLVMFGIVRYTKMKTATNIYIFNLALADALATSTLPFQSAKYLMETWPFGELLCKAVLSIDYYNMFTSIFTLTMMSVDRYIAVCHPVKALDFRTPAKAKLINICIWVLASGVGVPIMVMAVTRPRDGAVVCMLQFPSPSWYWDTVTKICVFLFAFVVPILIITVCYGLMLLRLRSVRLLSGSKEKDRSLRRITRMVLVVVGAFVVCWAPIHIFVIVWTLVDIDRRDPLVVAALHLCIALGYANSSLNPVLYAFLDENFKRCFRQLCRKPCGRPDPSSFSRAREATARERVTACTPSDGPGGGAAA
# T1 sequence (P41145 whole entry, looked up): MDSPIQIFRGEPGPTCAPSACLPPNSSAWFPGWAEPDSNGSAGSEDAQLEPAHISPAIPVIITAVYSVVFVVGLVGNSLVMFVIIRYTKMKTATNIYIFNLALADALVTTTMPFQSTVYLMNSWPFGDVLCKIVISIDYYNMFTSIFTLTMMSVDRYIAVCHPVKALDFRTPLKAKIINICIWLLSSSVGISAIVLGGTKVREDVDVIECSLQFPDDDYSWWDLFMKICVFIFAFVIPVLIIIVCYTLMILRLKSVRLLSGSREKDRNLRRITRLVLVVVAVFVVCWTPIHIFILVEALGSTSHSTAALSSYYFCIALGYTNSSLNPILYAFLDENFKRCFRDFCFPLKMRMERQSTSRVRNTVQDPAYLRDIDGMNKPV
# [2] = biological target: T1, Opioid receptors; mu/kappa/delta (Homo sapiens); assay: Compound was evaluated for the percent recovery of 0.5 nM of [3H]- bremazocine binding to total opioid receptor in washed guinea pig brain membranes at 50 (nM) concentration of the compound; format: cell membranes; conditions: Cavia porcellus, Membrane, target entry is the homologue from another species
# How it was run: (§1)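 Guinea pig brain membranes were exposed to ligand for 1 h at 25 °C. Washing: 4-fold dilution with buffer, 20000g for 15 min, pellet resuspended in 3 volumes of buffer, 37 °C for 15 min, recentrifuged, resuspended in the original volume. Rebinding with the named radioligand in Tris-HCl pH 7.4, 25 °C, 1 h, filtration, scintillation. Reported as percent recovery.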
# [3] = biological target: Mu-type opioid receptor (Cavia porcellus, UniProt P97266); assay: inhibition of 1.0 nM [3H]- DAGO binding to guinea pig brain membrane opioid receptor mu
# Mu-type opioid receptor, sequence (P97266 whole entry): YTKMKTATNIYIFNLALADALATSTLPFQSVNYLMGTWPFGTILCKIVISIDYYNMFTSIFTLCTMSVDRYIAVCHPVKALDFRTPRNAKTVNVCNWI
# How it was run: (§2)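 Crude guinea pig brain membrane homogenate. Compounds as free amine in 50% acetic acid, serially diluted in water; nine concentrations in competition with radioligand ([3H]DAGO for μ; [3H]bremazocine plus unlabeled DAGO and DPDPE for κ). Incubated in 50 mM Tris-HCl pH 7.4, 25 °C, 1 h. Then GF/B filtration, two cold buffer rinses, scintillation counting. IC50 by log-probit analysis.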
# [4] = biological target: Kappa-type opioid receptor (Cavia porcellus, UniProt P41144); assay: Displacement of 0.5 nM [3H]bremazocine from guinea pig brain membrane opioid receptor kappa with 100 nM DAGO and 100 nM DPDPE; how it was run: as §2
# Kappa-type opioid receptor, sequence (P41144 whole entry): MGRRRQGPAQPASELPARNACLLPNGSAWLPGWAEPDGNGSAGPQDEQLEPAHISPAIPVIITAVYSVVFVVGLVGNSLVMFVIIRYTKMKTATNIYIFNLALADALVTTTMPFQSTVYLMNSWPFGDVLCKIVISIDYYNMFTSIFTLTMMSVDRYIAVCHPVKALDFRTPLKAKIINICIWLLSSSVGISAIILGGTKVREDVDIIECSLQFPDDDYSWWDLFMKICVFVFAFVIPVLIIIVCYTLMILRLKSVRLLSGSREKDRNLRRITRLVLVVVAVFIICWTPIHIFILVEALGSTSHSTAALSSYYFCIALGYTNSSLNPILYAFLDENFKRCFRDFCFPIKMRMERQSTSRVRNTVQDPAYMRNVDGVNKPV
# [5] = biological target: T1, Opioid receptors; mu/kappa/delta (Homo sapiens); assay: Compound was evaluated for the percent recovery of 0.5 nM of [3H]- bremazocine binding to total opioid receptor in guinea pig brain membranes at 50 (nM) concentration protection by 1 uM Naloxone.; format: cell membranes; conditions: Cavia porcellus, Membrane, target entry is the homologue from another species
# How it was run: (§3)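 Membranes were then washed (4-fold dilution, 20000g for 15 min, 37 °C for 15 min in 3 volumes, recentrifuged) and assayed with the named radioligand by filtration binding. Reported as percent recovery.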
# [6] = biological target: Opioid receptors; mu/kappa/delta; assay: Inhibition of 0.5 nM [3H]bremazocine binding to guinea pig brain membrane opioid receptors; parameters: species or system Cavia porcellus
# [7] = biological target: Delta-type opioid receptor (Homo sapiens) (UniProt P41143); assay: Compound was evaluated for the percent recovery of 1.0 nM of [3H]- DPDPE binding to Opioid receptor delta 1 in guinea pig brain membranes at 17(nM) concentration protection by 1 uM Naloxone.; format: cell membranes; conditions: Cavia porcellus, Membrane, target entry is the homologue from another species; how it was run: as §3
# Delta-type opioid receptor (Homo sapiens), sequence (P41143 whole entry): as the sequence (P41143 whole entry, looked up) above
# [8] = biological target: Mu-type opioid receptor (Cavia porcellus) (UniProt P97266); assay: Compound was evaluated for the percent recovery of 1.0 nM of [3H]- DAGO binding to opioid receptor mu in guinea pig brain membranes at 10 (nM) concentration protection by 1 uM Naloxone.; format: cell membranes; conditions: Membrane; how it was run: as §3
# Mu-type opioid receptor (Cavia porcellus), sequence (P97266 whole entry): as the sequence (P97266 whole entry) above
# [9] = biological target: Mu-type opioid receptor (Cavia porcellus) (UniProt P97266); assay: Compound was evaluated for the percent recovery of 1.0 nM of [3H]- DAGO binding to opioid receptor mu in washed guinea pig brain membranes at 10(nM) concentration; format: cell membranes; conditions: Membrane; how it was run: as §1
# [10] = biological target: T1, Opioid receptors; mu/kappa/delta (Homo sapiens); assay: Compound was evaluated for the percent recovery of 0.5 nM of [3H]- bremazocine binding to of total opioid receptor in washed guinea pig brain membranes at 50 (nM) concentration of the compound; format: cell membranes; conditions: Cavia porcellus, Membrane, target entry is the homologue from another species; how it was run: as §1
# [11] = biological target: T1, Opioid receptors; mu/kappa/delta (Homo sapiens); assay: Compound was evaluated for the percent recovery of 0.5 nM of [3H]- bremazocine binding to of total opioid receptor in unwashed guinea pig brain membranes at 50(nM) concentration of the compound; format: cell membranes; conditions: Cavia porcellus, Membrane, target entry is the homologue from another species
# [12] = biological target: Mu-type opioid receptor (Cavia porcellus) (UniProt P97266); assay: Compound was evaluated for the percent recovery of 1.0 nM of [3H]- DAGO binding to opioid receptor mu in un washed guinea pig brain membranes at 10(nM) concentration; conditions: Membrane
# [13] = biological target: Delta-type opioid receptor (Homo sapiens) (UniProt P41143); assay: Compound was evaluated for the percent recovery of 1.0 nM of [3H]- DPDPE binding to Opioid receptor delta 1 in guinea pig brain membranes at 22(nM) concentration protection by 1 uM Naloxone.; format: cell membranes; conditions: Cavia porcellus, Membrane, target entry is the homologue from another species; how it was run: as §3
# [14] = biological target: Mu-type opioid receptor (Cavia porcellus) (UniProt P97266); assay: Compound was evaluated for the percent recovery of 1.0 nM of [3H]- DAGO binding to opioid receptor mu in washed guinea pig brain membranes at 10 (nM) concentration; format: cell membranes; conditions: Membrane; how it was run: as §1
# [15] = biological target: Mu-type opioid receptor (Cavia porcellus) (UniProt P97266); assay: Compound was evaluated for the percent recovery of 1.0 nM of [3H]- DAGO binding to opioid receptor mu in un washed guinea pig brain membranes at 10 (nM) concentration; conditions: Membrane
smiles,measurement,setting,value
Oc1ccc2c3c1O[C@H]1[C@H](OC[C@@H]4CO4)CC[C@@]4(O)[C@@H](C2)N(CC2CC2)CC[C@]314,% recovery,[1],10
same,% recovery,[2],79
same,pIC50,[3],8.46
same,pIC50,[4],7.77
same,% recovery,[5],88
same,IC50,[6],12 nM
C=C1C[C@@H](CO[C@@H]2CC[C@@]3(OC(C)=O)[C@H]4Cc5ccc(O)c6c5[C@@]3(CCN4CC3CC3)[C@H]2O6)OC1=O,% recovery,[7],71
same,% recovery,[8],55
same,% recovery,[9],71
same,% recovery,[10],54
same,pIC50,[3],8.55
same,% recovery,[11],20
same,pIC50,[4],7.60
same,% recovery,[5],61
same,IC50,[6],14 nM
same,% recovery,[12],21
C=C1C[C@H](CO[C@@H]2CC[C@@]3(O)[C@H]4Cc5ccc(O)c6c5[C@@]3(CCN4CC3CC3)[C@H]2O6)OC1=O,% recovery,[8],88
same,pIC50,[3],8.38
same,pIC50,[4],7.36
same,IC50,[6],19 nM
C=C1C[C@@H](CO[C@@H]2CC[C@@]3(O)[C@H]4Cc5ccc(O)c6c5[C@@]3(CCN4CC3CC3)[C@H]2O6)OC1=O,pIC50,[3],8.47
same,pIC50,[4],7.55
same,IC50,[6],18 nM
C=C1C[C@H](CO[C@@H]2CC[C@@]3(OC(C)=O)[C@H]4Cc5ccc(O)c6c5[C@@]3(CCN4CC3CC3)[C@H]2O6)OC1=O,% recovery,[13],86
same,% recovery,[1],27
same,% recovery,[14],49
same,% recovery,[8],94
same,% recovery,[2],68
same,pIC50,[3],8.66
same,pIC50,[4],7.32
same,% recovery,[15],10
same,% recovery,[5],84
same,IC50,[6],15 nM
Oc1ccc2c3c1O[C@H]1[C@H](OC[C@H]4CO4)CC[C@@]4(O)[C@@H](C2)N(CC2CC2)CC[C@]314,pIC50,[3],8.54
same,pIC50,[4],7.77
same,IC50,[6],11 nM
